Measured values published in the EternaBench riboswitch data.

Test system: MS2 coat protein
Experiment: apparent Kd, MS2 coat protein; higher = weaker binding; RNA-MaP array; FMN 200 µM where present
How it was run: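 Apparent Kd: the median of filtered binding-curve fits from single clusters. Designs were transcribed on Illumina sequencing-chip clusters by stalled E. coli RNA polymerase and titrated with SNAP-549-labelled MS2 coat protein from 0.7 or 1.5 nM, doubling to 3 µM, in 100 mM Tris-HCl pH 7.5, 80 mM KCl, 4 mM MgCl2, BSA, DTT, yeast tRNA and Tween-20. Each series ran without and then with constant ligand, and green signal was normalised to red-channel RNA signal and control-cluster median Fmax.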

[1] = designed as: ON switch for flavin mononucleotide, no ligand
[2] = ligand present: flavin mononucleotide, designed as: ON switch for flavin mononucleotide
[3] = ligand present: flavin mononucleotide, designed as: OFF switch for flavin mononucleotide
[4] = designed as: OFF switch for flavin mononucleotide, no ligand

| Sequence | apparent Kd [1] [µM] | apparent Kd [2] [µM] | apparent Kd [3] [µM] | apparent Kd [4] [µM] |
| --- | --- | --- | --- | --- |
| UGGUACUAGGGAGGAUAUGGGAAGAUACAUGAGGAUCACCCAUGUUUAAGAAUUCCGAGAGGCAACUAGAAGGCCCUAGUACCU | 0.0357 | 0.013 | – | – |
| AUGCUUUAUGUAGGAUAUGCAUACGGUACGUAUGCAGAAGGACAUGAGGAUCACCCAUGUAAAUUAUUAUUACAUAUCAUACAU | – | – | 0.044 | – |
| GUAUGCAAGUAGAAGGACGGAUAUUUUGAAAACGUAGGAUAUACAGAAUCAUAUCCACAUGGAUACAUGAGGAUCACCCAUGUA | – | – | 0.0118 | 0.012 |
| CAUGGGACUUCCUCGCGGAACAUGAGGAUCACCCAUGUUGCGGAGGAUAUACUUCGGCGCUCCGAGUAGAAGGCUGCAGAUCCC | – | – | 0.0331 | 0.0244 |
| GUUUAGUGAGGAUAUGUGGCAUAGAUCGAGCGCGGUCGGCUACAGAAGGCACAUGAGGAUCACCCAUGUUUCUC | – | – | 0.498 | 0.0399 |
| GCAGGUUAAGUCAGGAUAUACCUAUGGAUACAUAGGUAGAAGGGACAUGAGGAUCACCCAUGUGACUCACCUGC | – | – | 0.0576 | 0.0279 |
| AAAAAACAUGAGGAUCACCCAUGUGAGGAUAUCGGAAAAGGAAAAAAAAAAAAGAAGACGAGAAGGCACAAAGA | – | – | 0.0604 | 0.0484 |
| GGCGGUCGGGAGGAUAUUCGGGCUGUUUGGCUUGGAGAAGGCUCGACAUGAGGAUCACCCAUGUUGGUGUUUCC | – | – | 0.103 | 0.561 |
| UUGUUAUAUGUAGGAUAUGCAUAUUAUUAUUAUGCAGAAGGACAUGAGGAUCACCCAUGUAUGUUGUUGUUAUAUAUUAUAUAU | – | – | 0.0278 | 0.0248 |
| CCGCUCGAAGGAUAUACAAUCCUCAGACUCUUCGACCAAAGACAUGAGGAUCACCCAUGUAGAAGGUCGGCGGA | – | – | 0.0259 | 0.0133 |
| CGGACCGGCUCAGGAUAUGGGUGCUCAAAAGACAUGAGGAUCACCCAUGUCUCAAGCUGUGCACAUCAGAAGGGAGCUUCGGGU | 0.0133 | 0.0163 | – | – |
| AACAGUACAGGAUAUACAUGAGGAUCACCCAUGUGACAAUUAAGUGGCGUACCACAGAGUAGAAGGGUACUGGA | – | – | 0.151 | 0.035 |
| UCAUAAUAGAUCCUAUUUAUCUACAUGAGGAUCACCCAUGUGCAGGAUAUGCUAUAAUUUAAUAAGCAGAAGGGCAAUUUCAGA | – | – | 0.381 | 0.0968 |
| GGGCGACAUGAGGAUCACCCAUGUCAGGAUAUCGGGCCCGGGCCGAAAGGCCCGGGCCCGAGAAGGGACAGCCC | – | – | 0.0166 | 0.0188 |
| GCAAAGCCUGACAUGAGGAUCACCCAUGUUAGAUUGUUAUGUCAGGAUAUUGUCUAGAACCUAGACAAGAAGGGAUGCUUUGCU | 0.337 | 0.0264 | – | – |
| AUAUGACAUGAGGAUCACCCAUGUAUUCGAGCAUGAGGAUAUAUGACUCGUCAUCGGCGGAUAGAAGGCAUGGUUG | 0.0885 | 0.143 | – | – |
| AGAUACAACCAGAAGGACAUGAGGAUCACCCAUGUAGGAUAUGGGUUACACGUUCCUGUGAAUUGUAACGACGCUACGAAGAGU | 0.113 | 0.0123 | – | – |
| UGAUAGGACAGAGGAUAUACGUGCUAGAGAUACUAGCAAAAUUUCCUCACAUGAGGAUCACCCAUGUAGAAGGCUGUCCUAUCG | – | – | 0.453 | 0.0176 |
| AACAUGGUCCAGAAGGGCUAUUUAUUUAAUUAUUAUUUAGAACAGCAUAGCAGGAUAUGGUUAACAUGAGGAUCACCCAUGUAC | 0.016 | 0.0115 | – | – |
| UGUAUGGACAGAGGAUAUACAGAUAGGAUCUACUAUCAAACAGUCCUGACAUGAGGAUCACCCAUGUAGAAGGCUGUCCAUACU | – | – | 0.105 | 0.0228 |
